# Laboratory results: ChEMBL document CHEMBL4145690, “Rational Design and Structure Validation of a Novel Peptide Inhibitor of the Adenomatous-Polyposis-Coli (APC)-Rho-Guanine-Nucleotide-Exchange-Factor-4 (Asef) Interaction” (J Med Chem, 2018)
# *1 amine or outer side, *2 acyl side, *3 side chain or, on linkers, in order; H or OH if unused. Where a SMILES comes first, the peptide text is derived from it. [ ]: non-standard residue; d: D form. The star is where a group is joined. X4 = O=C(C1(N[*:1])C[C@@H]2CC[C@H]1C2)[*:2]; Ala(4-thiazolyl) = N[C@@H](Cc1cscn1)C(=O)O; Leu(4,5-dehydro) = C=C(C)C[C@H](N)C(=O)O; X1 = O=C([C@H](Cc1ccc(Br)s1)N[*:1])[*:2]; Ala(2-furyl) = N[C@@H](Cc1ccco1)C(=O)O; Ala(cHept) = N[C@@H](CC1CCCCCC1)C(=O)O; 2Nal = N[C@@H](Cc1ccc2ccccc2c1)C(=O)O; X3 = O=C(c1cc2c(s1)CN([*:1])CC2)[*:2]; Ala(cPent) = N[C@@H](CC1CCCC1)C(=O)O; Met(O2) = CS(=O)(=O)CC[C@H](N)C(=O)O; X2 = C=C(Br)C[C@H](N[*:1])C(=O)[*:2]; Gly(octyl) = CCCCCCCC[C@H](N)C(=O)O; Gly(cPent) = N[C@H](C(=O)O)C1CCCC1; Ala(cPr) = N[C@@H](CC1CC1)C(=O)O; Met(O) = CS(=O)CC[C@H](N)C(=O)O; 2Thi = N[C@@H](Cc1cccs1)C(=O)O; 3Thi = N[C@@H](Cc1ccsc1)C(=O)O; Cha = N[C@@H](CC1CCCCC1)C(=O)O; Cba = N[C@@H](CC1CCC1)C(=O)O; Phg = N[C@H](C(=O)O)c1ccccc1; Tle = CC(C)(C)[C@H](N)C(=O)O; hLeu = CC(C)CC[C@H](N)C(=O)O; Ac8c = NC1(C(=O)O)CCCCCCC1; Pra = C#CC[C@H](N)C(=O)O; Cbz = O=C(OCc1ccccc1)*
# Biological target: Adenomatous polyposis coli protein (Homo sapiens, UniProt P25054)
# Assay: Binding affinity to APC protein (303 to 739 residues) (unknown origin) incubated for 60 mins followed by probe addition and measured after 60 mins by competitive fluorescence polarization assay; call rule not given here
# Outline: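 Peptide in DMSO preincubated with protein 60 min at room temperature with shaking; probe added, then 60 min more. Controls: blank, tracer only, complex only. IC50 from dose-response curves, mean of three independent experiments.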
# Sequence of Adenomatous polyposis coli protein (P25054 whole entry, the tested form may be a part): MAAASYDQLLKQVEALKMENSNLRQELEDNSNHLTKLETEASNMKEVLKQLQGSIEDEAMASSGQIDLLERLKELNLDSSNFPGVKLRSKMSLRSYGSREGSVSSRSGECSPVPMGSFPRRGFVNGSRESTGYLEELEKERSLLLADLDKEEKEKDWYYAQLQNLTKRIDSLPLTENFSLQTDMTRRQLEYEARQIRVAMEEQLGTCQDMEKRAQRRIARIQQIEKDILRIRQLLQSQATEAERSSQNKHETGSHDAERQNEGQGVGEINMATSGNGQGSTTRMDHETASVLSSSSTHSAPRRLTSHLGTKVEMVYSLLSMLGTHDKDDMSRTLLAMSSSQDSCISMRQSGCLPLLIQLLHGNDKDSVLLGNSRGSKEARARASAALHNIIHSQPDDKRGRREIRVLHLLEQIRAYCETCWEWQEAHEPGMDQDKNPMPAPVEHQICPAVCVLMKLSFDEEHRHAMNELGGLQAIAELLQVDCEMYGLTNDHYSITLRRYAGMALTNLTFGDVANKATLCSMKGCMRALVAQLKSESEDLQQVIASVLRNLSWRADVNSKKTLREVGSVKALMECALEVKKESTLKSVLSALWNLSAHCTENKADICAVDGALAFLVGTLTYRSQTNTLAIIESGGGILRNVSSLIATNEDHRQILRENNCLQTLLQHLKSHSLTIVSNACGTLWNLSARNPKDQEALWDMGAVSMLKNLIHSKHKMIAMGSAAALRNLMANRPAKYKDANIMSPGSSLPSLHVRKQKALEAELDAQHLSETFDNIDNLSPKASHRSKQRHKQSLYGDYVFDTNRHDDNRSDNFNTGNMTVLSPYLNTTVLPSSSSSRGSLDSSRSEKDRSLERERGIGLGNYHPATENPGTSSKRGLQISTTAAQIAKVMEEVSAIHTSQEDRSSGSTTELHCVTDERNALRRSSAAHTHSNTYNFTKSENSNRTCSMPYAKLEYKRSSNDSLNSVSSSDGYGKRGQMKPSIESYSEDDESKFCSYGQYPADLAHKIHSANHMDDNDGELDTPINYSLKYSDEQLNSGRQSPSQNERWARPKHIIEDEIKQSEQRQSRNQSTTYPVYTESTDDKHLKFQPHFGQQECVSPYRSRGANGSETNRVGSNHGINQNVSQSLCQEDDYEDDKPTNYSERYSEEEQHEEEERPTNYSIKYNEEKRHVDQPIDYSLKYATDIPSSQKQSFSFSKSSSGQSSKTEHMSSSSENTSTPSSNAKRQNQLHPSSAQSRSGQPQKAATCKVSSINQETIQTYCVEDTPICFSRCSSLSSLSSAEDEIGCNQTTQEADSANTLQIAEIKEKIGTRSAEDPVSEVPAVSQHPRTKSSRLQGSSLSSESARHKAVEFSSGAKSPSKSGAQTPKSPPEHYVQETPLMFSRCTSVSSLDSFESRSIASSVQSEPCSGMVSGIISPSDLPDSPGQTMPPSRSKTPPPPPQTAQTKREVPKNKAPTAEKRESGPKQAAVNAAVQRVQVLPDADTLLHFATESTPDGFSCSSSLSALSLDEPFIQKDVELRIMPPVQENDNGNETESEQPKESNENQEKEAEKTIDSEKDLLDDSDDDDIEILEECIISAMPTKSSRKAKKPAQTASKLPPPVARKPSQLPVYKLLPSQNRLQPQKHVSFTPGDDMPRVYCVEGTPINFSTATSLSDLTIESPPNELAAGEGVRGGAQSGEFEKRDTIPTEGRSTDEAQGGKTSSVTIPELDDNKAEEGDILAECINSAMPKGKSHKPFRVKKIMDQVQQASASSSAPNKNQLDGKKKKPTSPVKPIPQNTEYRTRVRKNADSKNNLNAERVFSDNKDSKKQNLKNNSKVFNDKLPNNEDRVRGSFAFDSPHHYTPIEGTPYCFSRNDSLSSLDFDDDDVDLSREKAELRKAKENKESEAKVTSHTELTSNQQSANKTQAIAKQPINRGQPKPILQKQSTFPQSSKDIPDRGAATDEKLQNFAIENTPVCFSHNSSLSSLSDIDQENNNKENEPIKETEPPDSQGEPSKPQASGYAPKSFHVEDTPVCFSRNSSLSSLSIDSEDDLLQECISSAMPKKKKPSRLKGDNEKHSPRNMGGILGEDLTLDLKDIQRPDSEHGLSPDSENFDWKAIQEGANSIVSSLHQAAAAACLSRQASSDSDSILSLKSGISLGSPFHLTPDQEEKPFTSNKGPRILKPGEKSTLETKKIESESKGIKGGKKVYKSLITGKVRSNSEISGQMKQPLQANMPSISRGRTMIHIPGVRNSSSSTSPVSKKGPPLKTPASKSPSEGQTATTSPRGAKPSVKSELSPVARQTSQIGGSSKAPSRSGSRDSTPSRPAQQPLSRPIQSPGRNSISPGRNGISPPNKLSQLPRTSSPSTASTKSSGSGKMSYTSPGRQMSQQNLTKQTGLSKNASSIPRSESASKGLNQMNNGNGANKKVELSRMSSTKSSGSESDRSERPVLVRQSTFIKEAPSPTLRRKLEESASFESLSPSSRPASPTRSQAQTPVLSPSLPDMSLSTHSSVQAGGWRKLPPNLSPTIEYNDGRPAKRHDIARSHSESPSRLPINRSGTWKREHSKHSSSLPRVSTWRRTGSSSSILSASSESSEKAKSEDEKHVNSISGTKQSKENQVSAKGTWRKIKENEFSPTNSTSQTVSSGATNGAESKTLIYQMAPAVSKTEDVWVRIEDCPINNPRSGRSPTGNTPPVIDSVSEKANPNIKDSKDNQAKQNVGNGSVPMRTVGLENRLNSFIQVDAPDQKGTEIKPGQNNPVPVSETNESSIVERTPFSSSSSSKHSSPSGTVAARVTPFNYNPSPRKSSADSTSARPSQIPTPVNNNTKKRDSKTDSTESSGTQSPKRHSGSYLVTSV
Structure (SMILES),IC50 [µM],Kd
C[C@H](NC(=O)OCc1ccccc1)C(=O)NCC(=O)N[C@@H](CCC(=O)O)C(=O)N[C@@H](CO)C(=O)N[C@@H](Cc1ccc2ccccc2c1)C(=O)N[C@@H](Cc1ccc(O)cc1)C(=O)N[C@@H](CCC(=O)O)C(N)=O (Cbz-AGES[2Nal]YE-NH2),3.96,
C[C@H](NC(=O)OCc1ccccc1)C(=O)NCC(=O)N[C@@H](CCC(=O)O)C(=O)N[C@@H](CO)C(=O)N[C@H](C(=O)N[C@@H](Cc1ccc(O)cc1)C(=O)N[C@@H](CCC(=O)O)C(N)=O)C1CCCC1 (Cbz-AGES[Gly(cPent)]YE-NH2),4.07,
C[C@H](NC(=O)OCc1ccccc1)C(=O)NCC(=O)N[C@@H](CCC(=O)O)C(=O)N[C@@H](CO)C(=O)N[C@H](C(=O)N[C@@H](Cc1ccc(O)cc1)C(=O)N[C@@H](CCC(=O)O)C(N)=O)c1ccccc1 (Cbz-AGES[Phg]YE-NH2),4.29,
C[C@H](NC(=O)OCc1ccccc1)C(=O)NCC(=O)N[C@@H](CCC(=O)O)C(=O)N[C@@H](CO)C(=O)NC1(C(=O)N[C@@H](Cc2ccc(O)cc2)C(=O)N[C@@H](CCC(=O)O)C(N)=O)CCCCCCC1 (Cbz-AGES[Ac8c]YE-NH2),10.3,
C[C@H](NC(=O)OCc1ccccc1)C(=O)NCC(=O)N[C@@H](CCC(=O)O)C(=O)N[C@@H](CO)C(=O)N[C@@H](Cc1c[nH]c2ccccc12)C(=O)N[C@@H](Cc1ccc(O)cc1)C(=O)N[C@@H](CCC(=O)O)C(N)=O (Cbz-AGESWYE-NH2),10.5,
CC(C)C[C@H](NC(=O)[C@@H](NC(=O)[C@H](CCC(=O)O)NC(=O)CNC(=O)[C@H](C)NC(=O)OCc1ccccc1)[C@H](C)O)C(=O)N[C@@H](Cc1ccc(O)cc1)C(=O)N[C@@H](CCC(=O)O)C(N)=O,2.01,
"C=C(C)C[C@H](NC(=O)[C@H](CO)NC(=O)[C@H](CCC(=O)O)NC(=O)CNC(=O)[C@H](C)NC(=O)OCc1ccccc1)C(=O)N[C@@H](Cc1ccc(O)cc1)C(=O)N[C@@H](CCC(=O)O)C(N)=O (Cbz-AGES[Leu(4,5-dehydro)]YE-NH2)",3.64,
C[C@H](NC(=O)OCc1ccccc1)C(=O)NCC(=O)N[C@@H](CCC(=O)O)C(=O)N[C@@H](CO)C(=O)NC1(C(=O)N[C@@H](Cc2ccc(O)cc2)C(=O)N[C@@H](CCC(=O)O)C(N)=O)C[C@@H]2CC[C@H]1C2 (stereo not given in full) (Cbz-AGES[X4]YE-NH2),128,
C[C@H](NC(=O)OCc1ccccc1)C(=O)NCC(=O)N[C@@H](CCC(=O)O)C(=O)N[C@@H](CO)C(=O)N[C@@H](CC[S+](C)[O-])C(=O)N[C@@H](Cc1ccc(O)cc1)C(=O)N[C@@H](CCC(=O)O)C(N)=O (stereo not given in full) (Cbz-AGES[Met(O)]YE-NH2),13.9,
C[C@H](NC(=O)OCc1ccccc1)C(=O)NCC(=O)N[C@@H](CCC(=O)O)C(=O)N[C@@H](CO)C(=O)N[C@@H](Cc1ccsc1)C(=O)N[C@@H](Cc1ccc(O)cc1)C(=O)N[C@@H](CCC(=O)O)C(N)=O (Cbz-AGES[3Thi]YE-NH2),6.86,
C[C@H](NC(=O)OCc1ccccc1)C(=O)NCC(=O)N[C@@H](CCC(=O)O)C(=O)N[C@@H](CO)C(=O)N[C@H](C(=O)N[C@@H](Cc1ccc(O)cc1)C(=O)N[C@@H](CCC(=O)O)C(N)=O)C(C)(C)C (Cbz-AGES[Tle]YE-NH2),31.5,
C[C@H](NC(=O)OCc1ccccc1)C(=O)NCC(=O)N[C@@H](CCC(=O)O)C(=O)N[C@@H](CO)C(=O)N[C@@H](Cc1ccc(O)cc1)C(=O)N[C@@H](Cc1ccc(O)cc1)C(=O)N[C@@H](CCC(=O)O)C(N)=O (Cbz-AGESYYE-NH2),5.07,
CC(C)CC[C@H](NC(=O)[C@H](CO)NC(=O)[C@H](CCC(=O)O)NC(=O)CNC(=O)[C@H](C)NC(=O)OCc1ccccc1)C(=O)N[C@@H](Cc1ccc(O)cc1)C(=O)N[C@@H](CCC(=O)O)C(N)=O (Cbz-AGES[hLeu]YE-NH2),0.84,
CC(C)C[C@H](NC(=O)[C@H](CC(=O)O)NC(=O)[C@H](CCC(=O)O)NC(=O)CNC(=O)[C@H](C)NC(=O)OCc1ccccc1)C(=O)N[C@@H](Cc1ccc(O)cc1)C(=O)N[C@@H](CCC(=O)O)C(N)=O (Cbz-AGEDLYE-NH2),6.35,
CCCCCCCC[C@H](NC(=O)[C@H](CO)NC(=O)[C@H](CCC(=O)O)NC(=O)CNC(=O)[C@H](C)NC(=O)OCc1ccccc1)C(=O)N[C@@H](Cc1ccc(O)cc1)C(=O)N[C@@H](CCC(=O)O)C(N)=O (Cbz-AGES[Gly(octyl)]YE-NH2),3.02,
C#CC[C@H](NC(=O)[C@H](CO)NC(=O)[C@H](CCC(=O)O)NC(=O)CNC(=O)[C@H](C)NC(=O)OCc1ccccc1)C(=O)N[C@@H](Cc1ccc(O)cc1)C(=O)N[C@@H](CCC(=O)O)C(N)=O (Cbz-AGES[Pra]YE-NH2),30.8,
C[C@H](NC(=O)OCc1ccccc1)C(=O)NCC(=O)N[C@@H](CCC(=O)O)C(=O)N[C@@H](CO)C(=O)N[C@@H](Cc1ccc(Br)s1)C(=O)N[C@@H](Cc1ccc(O)cc1)C(=O)N[C@@H](CCC(=O)O)C(N)=O (Cbz-AGES[X1]YE-NH2),5,
C=C(Br)C[C@H](NC(=O)[C@H](CO)NC(=O)[C@H](CCC(=O)O)NC(=O)CNC(=O)[C@H](C)NC(=O)OCc1ccccc1)C(=O)N[C@@H](Cc1ccc(O)cc1)C(=O)N[C@@H](CCC(=O)O)C(N)=O (Cbz-AGES[X2]YE-NH2),1.82,

Structure (SMILES),IC50 [µM],Kd
C[C@H](NC(=O)OCc1ccccc1)C(=O)NCC(=O)N[C@@H](CCC(=O)O)C(=O)N[C@@H](CO)C(=O)N[C@@H](Cc1ccccc1)C(=O)N[C@@H](Cc1ccc(O)cc1)C(=O)N[C@@H](CCC(=O)O)C(N)=O (Cbz-AGESFYE-NH2),4.36,
C[C@H](NC(=O)OCc1ccccc1)C(=O)NCC(=O)N[C@@H](CCC(=O)O)C(=O)N[C@@H](CO)C(=O)N[C@@H](Cc1cscn1)C(=O)N[C@@H](Cc1ccc(O)cc1)C(=O)N[C@@H](CCC(=O)O)C(N)=O (Cbz-AGES[Ala(4-thiazolyl)]YE-NH2),16.4,
CSCC[C@H](NC(=O)[C@H](CO)NC(=O)[C@H](CCC(=O)O)NC(=O)CNC(=O)[C@H](C)NC(=O)OCc1ccccc1)C(=O)N[C@@H](Cc1ccc(O)cc1)C(=O)N[C@@H](CCC(=O)O)C(N)=O (Cbz-AGESMYE-NH2),3.3,
C[C@H](NC(=O)OCc1ccccc1)C(=O)NCC(=O)N[C@@H](CCC(=O)O)C(=O)N[C@@H](CO)C(=O)N[C@@H](CC1CC1)C(=O)N[C@@H](Cc1ccc(O)cc1)C(=O)N[C@@H](CCC(=O)O)C(N)=O (Cbz-AGES[Ala(cPr)]YE-NH2),1.26,
C[C@H](NC(=O)OCc1ccccc1)C(=O)NCC(=O)N[C@@H](CCC(=O)O)C(=O)N1CCc2cc(C(=O)N[C@@H](Cc3ccc(O)cc3)C(=O)N[C@@H](CCC(=O)O)C(N)=O)sc2C1 (Cbz-AGE[X3]YE-NH2),,Not Active
C[C@H](NC(=O)OCc1ccccc1)C(=O)NCC(=O)N[C@@H](CCC(=O)O)C(=O)N[C@@H](CO)C(=O)NCC(=O)N[C@@H](Cc1ccc(O)cc1)C(=O)N[C@@H](CCC(=O)O)C(N)=O (Cbz-AGESGYE-NH2),109,
CC(C)C[C@H](NC(=O)[C@H](CS)NC(=O)[C@H](CCC(=O)O)NC(=O)CNC(=O)[C@H](C)NC(=O)OCc1ccccc1)C(=O)N[C@@H](Cc1ccc(O)cc1)C(=O)N[C@@H](CCC(=O)O)C(N)=O (Cbz-AGECLYE-NH2),1.51,
CC[C@H](C)[C@H](NC(=O)[C@H](CO)NC(=O)[C@H](CCC(=O)O)NC(=O)CNC(=O)[C@H](C)NC(=O)OCc1ccccc1)C(=O)N[C@@H](Cc1ccc(O)cc1)C(=O)N[C@@H](CCC(=O)O)C(N)=O (Cbz-AGESIYE-NH2),3.85,
CC(C)C[C@H](NC(=O)[C@H](CC(N)=O)NC(=O)[C@H](CCC(=O)O)NC(=O)CNC(=O)[C@H](C)NC(=O)OCc1ccccc1)C(=O)N[C@@H](Cc1ccc(O)cc1)C(=O)N[C@@H](CCC(=O)O)C(N)=O (Cbz-AGENLYE-NH2),5.19,
C[C@H](NC(=O)OCc1ccccc1)C(=O)NCC(=O)N[C@@H](CCC(=O)O)C(=O)N[C@@H](CO)C(=O)N[C@@H](CC1CCCCCC1)C(=O)N[C@@H](Cc1ccc(O)cc1)C(=O)N[C@@H](CCC(=O)O)C(N)=O (Cbz-AGES[Ala(cHept)]YE-NH2),1.94,
C[C@H](NC(=O)OCc1ccccc1)C(=O)NCC(=O)N[C@@H](CCC(=O)O)C(=O)N[C@@H](CO)C(=O)N[C@@H](Cc1cccs1)C(=O)N[C@@H](Cc1ccc(O)cc1)C(=O)N[C@@H](CCC(=O)O)C(N)=O (Cbz-AGES[2Thi]YE-NH2),4.01,
C[C@H](NC(=O)OCc1ccccc1)C(=O)NCC(=O)N[C@@H](CCC(=O)O)C(=O)N[C@@H](CO)C(=O)N[C@@H](Cc1ccco1)C(=O)N[C@@H](Cc1ccc(O)cc1)C(=O)N[C@@H](CCC(=O)O)C(N)=O (Cbz-AGES[Ala(2-furyl)]YE-NH2),6.95,
C[C@H](NC(=O)OCc1ccccc1)C(=O)NCC(=O)N[C@@H](CCC(=O)O)C(=O)N[C@@H](CO)C(=O)N[C@@H](Cc1c[nH]cn1)C(=O)N[C@@H](Cc1ccc(O)cc1)C(=O)N[C@@H](CCC(=O)O)C(N)=O (Cbz-AGESHYE-NH2),50.6,
C[C@H](NC(=O)OCc1ccccc1)C(=O)NCC(=O)N[C@@H](CCC(=O)O)C(=O)N[C@@H](CO)C(=O)N[C@@H](CCS(C)(=O)=O)C(=O)N[C@@H](Cc1ccc(O)cc1)C(=O)N[C@@H](CCC(=O)O)C(N)=O (Cbz-AGES[Met(O2)]YE-NH2),5.73,
C[C@H](NC(=O)OCc1ccccc1)C(=O)NCC(=O)N[C@@H](CCC(=O)O)C(=O)N[C@@H](C)C(=O)N[C@@H](CC1CCCC1)C(=O)N[C@@H](Cc1ccc(O)cc1)C(=O)N[C@@H](CCC(=O)O)C(N)=O (Cbz-AGEA[Ala(cPent)]YE-NH2),0.57,
C[C@H](NC(=O)OCc1ccccc1)C(=O)NCC(=O)N[C@@H](CCC(=O)O)C(=O)N[C@@H](CO)C(=O)N[C@@H](CC1CCCCC1)C(=O)N[C@@H](Cc1ccc(O)cc1)C(=O)N[C@@H](CCC(=O)O)C(N)=O (Cbz-AGES[Cha]YE-NH2),1.3,
C[C@H](NC(=O)OCc1ccccc1)C(=O)NCC(=O)N[C@@H](CCC(=O)O)C(=O)N[C@@H](CO)C(=O)N[C@@H](CC1CCC1)C(=O)N[C@@H](Cc1ccc(O)cc1)C(=O)N[C@@H](CCC(=O)O)C(N)=O (Cbz-AGES[Cba]YE-NH2),1.53,
